# Assay results of several laboratories.
# Target: Dual specificity protein kinase TTK (TTK, Homo sapiens, UniProt P33981)
# Sequence (P33981 1-857, as in one of the studies): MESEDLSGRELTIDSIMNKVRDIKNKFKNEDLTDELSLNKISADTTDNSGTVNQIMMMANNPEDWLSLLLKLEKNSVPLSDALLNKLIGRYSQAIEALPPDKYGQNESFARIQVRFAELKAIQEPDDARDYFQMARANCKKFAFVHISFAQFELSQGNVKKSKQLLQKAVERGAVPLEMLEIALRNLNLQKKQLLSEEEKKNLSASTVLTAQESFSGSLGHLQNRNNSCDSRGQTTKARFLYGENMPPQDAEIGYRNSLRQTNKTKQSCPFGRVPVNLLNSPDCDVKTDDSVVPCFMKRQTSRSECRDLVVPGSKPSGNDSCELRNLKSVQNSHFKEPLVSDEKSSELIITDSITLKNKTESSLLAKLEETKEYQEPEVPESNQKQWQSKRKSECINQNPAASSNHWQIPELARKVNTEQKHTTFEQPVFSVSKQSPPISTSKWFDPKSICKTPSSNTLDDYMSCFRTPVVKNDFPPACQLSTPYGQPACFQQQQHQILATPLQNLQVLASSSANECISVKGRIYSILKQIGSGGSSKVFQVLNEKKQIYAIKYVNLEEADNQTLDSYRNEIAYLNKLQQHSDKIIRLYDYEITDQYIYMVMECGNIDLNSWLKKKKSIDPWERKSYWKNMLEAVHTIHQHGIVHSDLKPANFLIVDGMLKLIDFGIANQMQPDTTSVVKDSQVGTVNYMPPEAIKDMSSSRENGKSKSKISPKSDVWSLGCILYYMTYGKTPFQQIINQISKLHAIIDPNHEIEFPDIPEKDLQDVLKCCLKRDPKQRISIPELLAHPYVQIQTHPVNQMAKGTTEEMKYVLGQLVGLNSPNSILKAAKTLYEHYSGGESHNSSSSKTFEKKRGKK
SMILES,assay,setting,measurement,result
Oc1cccc(-c2nc(N3CCOCC3)c3oc4ncccc4c3n2)c1,"enzyme activity, inhibitor",10 µM,remaining activity,66%
Cn1c2c(c3ccc(Cl)c(Cl)c31)C(C#N)C1(CCNCC1)NC2=O (racemic),"thermal stability, DSF",10 µM,ΔTm,0.7 °C
Cc1ccc(C(=O)Nc2ccc(CN3CCN(C)CC3)c(C(F)(F)F)c2)cc1C#Cc1cnc2cccnn12,enzyme activity,23.5 nM,remaining activity,77%
O=C1Nc2ccc(Cl)cc2C1=Cc1cc(Cl)c(O)c(Cl)c1,cell-free assay,0.5 µM,remaining signal,84.4%
FC(F)(F)Oc1cccc(-c2cnc3ccc(-c4ccncc4)nn23)c1,"enzyme activity, inhibitor, radiometric",5 µM,activity vs control,67%
O=C(NS(=O)(=O)c1ccc(NCC2CCOCC2)c([N+](=O)[O-])c1)c1ccc(N2CCN(Cc3ccc(C(F)(F)F)cc3-c3ccc(Cl)cc3)CC2)cc1Oc1cnc2[nH]ccc2c1,"cell-free assay, competition with immobilised ligand",1 µM,remaining binding,100%
O=C1NC(=O)c2cc(Nc3ccc(F)cc3)c(Nc3ccc(F)cc3)cc21,cell-free assay,0.5 µM,remaining signal,95.4%
COc1cc(/C=C/C(=O)CC(=O)/C=C/c2ccc(O)c(OC)c2)ccc1O,"enzyme activity, inhibitor",1 µM,activity vs control,51%
O=C(NC[C@@H]1[C@H]2CN(C(=O)OCc3cc(C(F)(F)F)cc(C(F)(F)F)c3)C[C@@H]12)c1ccc2[nH]nnc2c1,"cell-free assay, competition with immobilised ligand",1 µM,remaining binding,91%
Cc1ccc(NC(=O)c2ccc(CN3CCN(C)CC3)cc2)cc1Nc1nc(-c2cccnc2)cs1,cell-free assay,0.5 µM,remaining signal,112%
Cn1c2c(Cl)c(Cl)ccc2c2cn[nH]c(=O)c21,"thermal stability, DSF",10 µM,ΔTm,0.6 °C
CCOCCn1cc(C(=O)Nc2ccc(-n3nc(-c4cccnc4)cc3C(F)(F)F)cn2)ccc1=O,"cell-free assay, competition with immobilised ligand",1 µM,remaining binding,100%
N#CCCc1ccc2c(c1)-c1[nH]c3ccc([N+](=O)[O-])cc3c1CC(=O)N2,cell-free assay,0.5 µM,remaining signal,71.7%
Cn1c2c(c3ccc(Cl)c(Cl)c31)C(C#N)C1(CCCCC1)NC2=O (racemic),"thermal stability, DSF",10 µM,ΔTm,0.7 °C
FC(F)(F)c1ccc2c(c1)nc(-c1cccnc1)n2C1CC1,"cell-free assay, competition with immobilised ligand",1 µM,remaining binding,100%
CC(C)(C)c1nc(-c2cccc(NS(=O)(=O)c3c(F)cccc3F)c2F)c(-c2ccnc(N)n2)s1,"enzyme activity, inhibitor, radiometric",1 µM,remaining activity,92%
CN(C(=O)c1ccccc1)c1cc(N(C)c2ccc3c(c2)CCc2ccc(C(=O)NCCN4CCOCC4)cc2C3=O)ccc1F,"cell-free assay, competition with immobilised ligand",1 µM,remaining binding,87%
CN1CC(Oc2cnc(C#N)cc2-c2ccn3nc(NC(=O)C4CC4)cc3c2)C1,"enzyme activity, inhibitor",1 µM,inhibition,12%
NS(=O)(=O)c1cc(NC(=O)C2(c3ccccc3Cl)CC2)ccc1Oc1cccc(Cl)c1,"cell-free assay, competition with immobilised ligand",1 µM,remaining binding,100%
COc1cc(Nc2cnc(C#N)c(O[C@H](C)CN(C)C)n2)ncc1-c1cnn(C)c1,"enzyme activity, inhibitor, radiometric",10 µM,remaining activity,74%
Cn1c2c(c3ccc(Cl)c(Cl)c31)C(C#N)C1(CCN(C(=O)OC(C)(C)C)CC1)NC2=O (racemic),"thermal stability, DSF",10 µM,ΔTm,0 °C
O=C(Nc1cccnn1)N1CCC(=Cc2cccc(Oc3ccc(C(F)(F)F)cn3)c2)CC1,"cell-free assay, competition with immobilised ligand",1 µM,remaining binding,100%
